{"source": "ChEMBL document CHEMBL4828732", "about": "“Synthesis and biological evaluation of selective survivin inhibitors derived from the MX-106 hydroxyquinoline scaffold” (Eur J Med Chem, 2021)", "key": {"[1]": {"test": "Resistance index, ratio of IC50 for antiproliferation activity against human MDA-MB-435/LCC6MDR cells to IC50 for antiproliferation activity against human MDA-MB-435 cells assessed as cell growth inhibition measured after 72 hrs by MTS assay", "format": "functional"}, "[2]": {"test_system": "A-375", "test": "Downregulation of survivin protein expression in human A-375 cells at 10 uM measured after 24 hrs by Westernblot analysis", "format": "functional, cell-based", "in_short": "(§1)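 A375 cells (2 × 10⁶ per 10-cm dish) attached overnight, then treated 24 h in DMEM with 1, 5 or 10 μM. Lysed in RIPA with protease/phosphatase inhibitors; protein measured by Bradford. 50 μg run on SDS-PAGE, transferred to PVDF, blocked in 5% milk, probed overnight at 4°C for survivin, cleaved PARP, cIAP1, XIAP, Livin, with HRP-GAPDH as loading control; ECL detection.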"}, "[3]": {"test_system": "A-375", "test": "Induction of apoptosis in human A-375 cells assessed as increase in cleaved PARP level after 24 hrs by Western blot analysis", "format": "functional, cell-based", "in_short": "as §1"}, "[4]": {"test": "Metabolic stability of the compound in rat liver microsomes assessed as half life at 10 uM incubated for 10 mins in presence of NADPH by UPLC-MS analysis", "format": "ADME, Microsome"}, "[5]": {"test": "Metabolic stability of the compound in mouse liver microsomes assessed as clearance at 10 uM incubated for 10 mins in presence of NADPH by UPLC-MS analysis", "format": "ADME, Microsome"}, "[6]": {"test": "Metabolic stability of the compound in rat liver microsomes assessed as clearance at 10 uM incubated for 10 mins in presence of NADPH by UPLC-MS analysis", "format": "ADME, Microsome"}, "[7]": {"test_system": "A-375", "test": "cells", "settings": "Homo sapiens, A-375, 72 h"}, "[8]": {"test_system": "MDA-MB-435", "test": "cells", "settings": "Homo sapiens, MDA-MB-435, 72 h"}, "[9]": {"test_system": "RPMI-7951", "test": "cells", "settings": "Homo sapiens, RPMI-7951, 72 h"}, "[10]": {"test_system": "MDA-MB-453", "test": "cells", "settings": "Homo sapiens, MDA-MB-453, 72 h"}, "[11]": {"test_system": "SK-BR-3", "test": "cells", "settings": "Homo sapiens, SK-BR-3, 72 h"}, "[12]": {"test_system": "MDA-MB-435/LCC6MDR1", "test": "cells", "settings": "Homo sapiens, MDA-MB-435, 72 h"}, "[13]": {"test_system": "OVCAR-3", "test": "cells", "settings": "Homo sapiens, OVCAR-3, 72 h"}, "[14]": {"test_system": "OVCAR-8", "test": "cells", "settings": "Homo sapiens, OVCAR-8, 72 h"}, "[15]": {"test": "Metabolic stability of the compound in human liver microsomes assessed as clearance at 10 uM incubated for 240 mins in presence of NADPH by UPLC-MS analysis", "settings": "4 h"}, "[16]": {"test_system": "OVCAR-8", "test": "Downregulation of survivin protein expression in human OVCAR-8 cells measured after 24 hrs by Westernblot analysis", "format": "functional, cell-based", "in_short": "(§2)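 Ovarian cancer cells treated 24 h at 2 and 4 μM, or vehicle, in serum-free RPMI 1640. Lysed in RIPA with protease inhibitor; 100 μg protein per lane run on 10% SDS-PAGE, transferred to PVDF, blocked in 5% milk. Probed for survivin, MCL1 and GAPDH; HRP secondary with ECL detection.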"}, "[17]": {"test_system": "OVCAR-3", "test": "Downregulation of survivin protein expression in human OVCAR-3 cells measured after 24 hrs by Westernblot analysis", "format": "functional, cell-based", "in_short": "as §2"}, "[18]": {"test_system": "SK-OV-3", "test": "Downregulation of survivin protein expression in human SK-OV-3 cells measured after 24 hrs by Westernblot analysis", "format": "functional, cell-based", "in_short": "as §2"}, "[19]": {"test": "Metabolic stability of the compound in mouse liver microsomes assessed as half life at 10 uM incubated for 10 mins in presence of NADPH by UPLC-MS analysis", "format": "ADME, Microsome"}, "[20]": {"test": "Metabolic stability of the compound in human liver microsomes assessed as half life at 10 uM incubated for 10 mins in presence of NADPH by UPLC-MS analysis", "format": "ADME, Microsome"}, "[21]": {"test_system": "A-375", "test": "Downregulation of survivin protein expression in human A-375 cells measured after 24 hrs by Westernblot analysis", "format": "functional, cell-based", "in_short": "as §1"}, "[22]": {"test_system": "A-375", "test": "Induction of apoptosis in human A-375 cells assessed as increase in cleaved […] level after 24 hrs by Western blot analysis", "format": "functional, cell-based"}, "[23]": {"test_system": "A-375", "test": "Antitumor activity against human A-375 cells xenografted in NSG mouse assessed as tumor growth inhibition at 20 to 40 mg/kg, ip administrated 3 times a week for 15 days", "format": "functional, organism-based", "settings": "dose 20-40 mg/kg, time 15.0 day"}, "[24]": {"test": "Toxicity in NSG mouse xenografted with human A-375 cells assessed as reduction in body weight at 20 mg/kg, ip administrated 3 times a week for 15 days", "format": "organism-based", "settings": "in vivo, 360 h, time 15 day"}, "[25]": {"test": "Toxicity in NSG mouse xenografted with human A-375 cells assessed as reduction in body weight at 40 mg/kg, ip administrated 3 times a week for 15 days", "format": "organism-based", "settings": "in vivo, 360 h, time 15 day"}, "[26]": {"test_system": "A-375", "test": "Antitumor activity against human A-375 cells xenografted in NSG mouse assessed as reduction in tumor weight at 20 mg/kg, ip administrated 3 times a week for 15 days", "format": "functional", "parameters": "scale not given: the % may be the effect or the level left", "settings": "time 15 day"}, "[27]": {"test_system": "A-375", "test": "Antitumor activity against human A-375 cells xenografted in NSG mouse assessed as reduction in tumor weight at 40 mg/kg, ip administrated 3 times a week for 15 days", "format": "functional", "parameters": "scale not given: the % may be the effect or the level left", "settings": "time 15 day"}, "[28]": {"test": "Toxicity in NSG mouse xenografted with human OVCAR-8 cells assessed as reduction in body weight at 20 mg/kg, ip administrated 3 times a week for 15 days", "format": "organism-based", "settings": "in vivo, 360 h, time 15 day"}, "[29]": {"test_system": "OVCAR-8", "test": "Antitumor activity against luciferase-tagged human OVCAR-8 cells xenografted into left side ovarian bursa of NSG mouse assessed as reduction in number of metastatic tumor in kidney at 20 mg/kg, […] by histological analysis", "format": "functional, organism-based"}, "[30]": {"test_system": "OVCAR-8", "test": "Antitumor activity against luciferase-tagged human OVCAR-8 cells xenografted into left side ovarian bursa of NSG mouse assessed as reduction in number of metastatic tumor in spleen at 20 mg/kg, […] by histological analysis", "format": "functional, organism-based"}, "[31]": {"test_system": "OVCAR-8", "test": "Antitumor activity against luciferase-tagged human OVCAR-8 cells xenografted into left side ovarian bursa of NSG mouse assessed as reduction in number of metastatic tumor in stomach at 20 mg/kg, ip administrated […] by histological analysis", "format": "functional, organism-based"}, "[32]": {"test_system": "OVCAR-8", "test": "Antitumor activity against luciferase-tagged human OVCAR-8 cells xenografted into left side ovarian bursa of NSG mouse assessed as reduction in number of metastatic tumor in intestine at 20 mg/kg, ip administrated 3 times a week for 15 days by histological analysis", "format": "functional, organism-based", "settings": "time 15.0 day"}, "[33]": {"test_system": "OVCAR-8", "settings": "Homo sapiens, dose 20.0 mg/kg, time 15.0 day"}, "[34]": {"test_system": "OVCAR-8", "test": "Antitumor activity against human OVCAR-8 cells xenografted in NSG mouse assessed as tumor weight at 20 mg/kg, ip administrated 3 times a week for 15 days", "settings": "time 15 day"}, "[35]": {"test_system": "OVCAR-8", "test": "Antitumor activity against luciferase-tagged human OVCAR-8 cells xenografted into left side ovarian bursa of NSG mouse assessed as reduction in number of metastatic tumor at 20 mg/kg, ip administrated 3 times a week for 15 days by histological analysis", "settings": "time 15.0 day"}}, "note": "Active and inactive are the calls of the source. No cut-off for these calls is given here."}
{"compound": "CC(C)c1ccc(COCc2cc(-c3ccccc3)c(O)c3ncccc23)cc1", "values": [{"measurement": "Ratio IC50", "setting": "[1]", "value": 2.6}, {"measurement": "Activity", "setting": "[2]", "value": "inactive"}, {"measurement": "Activity", "setting": "[3]", "value": "Active"}, {"measurement": "t1/2", "setting": "[4]", "value": 2.5, "unit": "h"}, {"measurement": "CLH", "setting": "[5]", "value": 5.5, "unit": "µL/min/mg"}, {"measurement": "CLH", "setting": "[6]", "value": 9.2, "unit": "µL/min/mg"}, {"measurement": "IC50", "setting": "[7]", "value": 500, "unit": "nM"}, {"measurement": "IC50", "setting": "[8]", "value": 500, "unit": "nM"}, {"measurement": "IC50", "setting": "[9]", "value": 700, "unit": "nM"}, {"measurement": "IC50", "setting": "[10]", "value": 500, "unit": "nM"}, {"measurement": "IC50", "setting": "[11]", "value": 800, "unit": "nM"}, {"measurement": "IC50", "setting": "[12]", "value": 1400, "unit": "nM"}, {"measurement": "IC50", "setting": "[13]", "value": 1300, "unit": "nM"}, {"measurement": "IC50", "setting": "[14]", "value": 2600, "unit": "nM"}, {"measurement": "CLH", "setting": "[15]", "value": 3.2, "unit": "µL/min/mg"}]}
{"compound": "Oc1c(CN2CCCC2)cc(Cn2ncc(-c3cccc(Br)c3)n2)c2cccnc12", "values": [{"measurement": "Ratio IC50", "setting": "[1]", "value": 0.4}, {"measurement": "Activity", "setting": "[16]", "value": "Active"}, {"measurement": "Activity", "setting": "[17]", "value": "Active"}, {"measurement": "Activity", "setting": "[18]", "value": "Active"}, {"measurement": "t1/2", "setting": "[19]", "value": 1, "unit": "h"}, {"measurement": "t1/2", "setting": "[4]", "value": 0.9, "unit": "h"}, {"measurement": "t1/2", "setting": "[20]", "value": 2.3, "unit": "h"}, {"measurement": "CLH", "setting": "[5]", "value": 24.3, "unit": "µL/min/mg"}, {"measurement": "CLH", "setting": "[6]", "value": 24.8, "unit": "µL/min/mg"}, {"measurement": "IC50", "setting": "[7]", "value": 600, "unit": "nM"}, {"measurement": "IC50", "setting": "[8]", "value": 2600, "unit": "nM"}, {"measurement": "IC50", "setting": "[9]", "value": 600, "unit": "nM"}, {"measurement": "IC50", "setting": "[10]", "value": 2800, "unit": "nM"}, {"measurement": "IC50", "setting": "[11]", "value": 2700, "unit": "nM"}, {"measurement": "IC50", "setting": "[12]", "value": 900, "unit": "nM"}, {"measurement": "IC50", "setting": "[13]", "value": 800, "unit": "nM"}, {"measurement": "IC50", "setting": "[14]", "value": 1300, "unit": "nM"}, {"measurement": "CLH", "setting": "[15]", "value": 10, "unit": "µL/min/mg"}]}
{"compound": "Oc1c(CN2CCCCC2)cc(Cn2ncc(-c3ccc(C(F)(F)F)cc3)n2)c2cccnc12", "values": [{"measurement": "Activity", "setting": "[21]", "value": "Dose-Dependent Effect"}, {"measurement": "Activity", "setting": "[3]", "value": "Active"}, {"measurement": "Activity", "setting": "[22]", "value": "Active"}, {"measurement": "Activity", "setting": "[16]", "value": "Active"}, {"measurement": "Activity", "setting": "[17]", "value": "Active"}, {"measurement": "Activity", "setting": "[18]", "value": "Active"}, {"measurement": "t1/2", "setting": "[4]", "value": 1.6, "unit": "h"}, {"measurement": "t1/2", "setting": "[20]", "value": 1.5, "unit": "h"}, {"measurement": "CLH", "setting": "[5]", "value": 21.6, "unit": "µL/min/mg"}, {"measurement": "CLH", "setting": "[6]", "value": 14.2, "unit": "µL/min/mg"}, {"measurement": "Activity", "setting": "[23]", "value": "Dose-Dependent Effect"}, {"measurement": "Activity", "setting": "[24]", "value": "Non-Toxic"}, {"measurement": "Activity", "setting": "[25]", "value": "Non-Toxic"}, {"measurement": "Activity", "setting": "[26]", "value": 32, "unit": "%"}, {"measurement": "Activity", "setting": "[27]", "value": 55, "unit": "%"}, {"measurement": "Activity", "setting": "[28]", "value": "Non-Toxic"}, {"measurement": "Activity", "setting": "[29]", "value": "Active"}, {"measurement": "Activity", "setting": "[30]", "value": "Active"}, {"measurement": "Activity", "setting": "[31]", "value": "Active"}, {"measurement": "Activity", "setting": "[32]", "value": "inactive"}, {"measurement": "inhibition", "setting": "[33]", "value": "Active"}, {"measurement": "tumor weight", "setting": "[34]", "value": 0.11, "unit": "g"}, {"measurement": "CLH", "setting": "[15]", "value": 15.7, "unit": "µL/min/mg"}, {"measurement": "Activity", "setting": "[35]", "value": "Active"}]}
